ChEMBL document CHEMBL4020803, “Structure-based identification of inhibitors targeting obstruction of the HIVgp41 N-heptad repeat trimer” (Bioorg Med Chem Lett, 2017)
The source made the active and inactive calls. The calls are words filed in the database; no cut-off is given here.

Experiments:
TZM = test: Cytotoxicity against human TZM-bl cells assessed as decrease in cell viability at 25 uM after 6 hrs; type: cell-based
Summary of the method: (§1)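 Viability measured in the same wells as the fusion read-out, using the combined luciferase/cell-viability kit. TZM-bl and HL2/3 cells were pretreated with 25 μM compound, DMSO or 1 μM C34, then co-cultured 6 h at 37 °C, 5% CO2. Duplicate wells per compound.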

[1] = Cytotoxicity against human HL2/3 cells assessed as decrease in cell viability at 25 uM after 6 hrs; type: cell-based; conditions: hl2/3, 6 h; summary of the method: as §1
[2] = test system: Human immunodeficiency virus 1; test: Inhibition of HIV1 gp41-induced cell-cell fusion between viral protein expressing human HL2/3 cells and TZM-bl target cells at 25 uM preincubated with cells followed by co-incubation for 6 hrs by luciferase reporter gene assay relative to control
Summary of the method: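 TZM-bl receptor cells seeded a day ahead, then TZM-bl and HL2/3 effector cells pretreated with 25 μM compound (DMSO stock diluted in complete medium), DMSO alone (maximum signal) or 1 μM C34 (maximum inhibition); cells co-incubated 6 h at 37 °C, 5% CO2. Fusion read by luciferase in a combined luciferase/viability kit; signal normalized to controls. Duplicate wells per compound.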

[3] = test system: Human immunodeficiency virus 1; test: Antiviral activity against HIV1 assessed as inhibition of viral entry into human TZM-bl cells at 25 uM preincubated with cells for 1 hr followed by inoculation with 1 hr compound pretreated virus measured 48 hrs post compound wash out by luciferase reporter gene assay relative to control; type: functional; conditions: for inhibition at 25 µM: Human immunodeficiency virus 1, TZM-bl
Summary of the method: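 HIV-1 made by PEI co-transfection of pNL4-3.HSA.R-E- and pHXB2-env; titer set by X-Gal staining on TZM-bl. TZM-bl seeded 10^4/well a day ahead, pretreated 1 h at 37 °C with 25 μM compound, DMSO or 1 μM C34. Virus (MOI 0.1) preincubated 1 h with the same treatment, added, spinoculated 1,000 × g 1 h RT, 1 h 37 °C, washed, luciferase read at 48 h, normalized.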

[4] = test system: Human immunodeficiency virus 1; test: Antiviral activity against VSV-G pseudotyped HIV1 assessed as inhibition of virus entry by cell-based assay; type: functional
Summary of the method: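 VSV-G-pseudotyped HIV-1 (pNL4-3.HSA.R-E- plus pCMV-VSV-G, made by PEI transfection), tested at 25 μM. TZM-bl cells (10^4/well) and MOI 0.1 virus were each pretreated 1 h at 37 °C. Compound medium was replaced with the treated virus, then spinoculation at 1,000 × g for 1 h at room temperature and 1 h at 37 °C. Cells were washed, grown 48 h drug-free, and read by luciferase. Bafilomycin A1 control.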

With `Cc1ccc(CNC(=O)c2oc3ccc(S(=O)(=O)N4CCC5(CC4)OCCO5)cc3c2C)cc1` the Activity (TZM) was “Non-Toxic”, the Activity [1] was “Non-Toxic” and the inhibition [2] was over 50%. The inhibition at 25 µM [3] was over 50% and the inhibition [4] was “inactive”.
For `CCn1c(SCC(=O)N/N=C/c2cccc(Oc3ccccc3)c2)nnc1-c1ccc(OC)cc1`, the inhibition [3] was “inactive”.
For `COc1ccc(-c2cc(C(=O)NCc3ccc(Cl)cc3)n[nH]2)cc1S(=O)(=O)N1CCOCC1`, the inhibition [3] was “inactive”.
In the case of `Cn1c(SCC(=O)N/N=C/c2cc(Br)cc(Br)c2O)nc2ccccc21`, the Activity (TZM) is reported as “Non-Toxic”, the Activity [1] is reported as “Non-Toxic” and the inhibition [2] is reported as over 50%. The inhibition at 25 µM [3] was over 50% and the inhibition [4] was “inactive”.
